Here are results for eight substances from PMC2289653 (The Journal of Cell Biology, 1992).

For experiment [1], the system named is pp60v-src binding to plasma membranes (src receptor). To be noted: previous experiments; ref Resh, 1989; cited from earlier work.
The test system of experiment [2] is kin-src binding to plasma membranes (src receptor). The experiment in a line: Competition of kin-src membrane binding by peptides or polypeptides. On the set-up: species or system vole. Put shortly:
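[35S]methionine-labelled chimera translated in rabbit reticulocyte lysate (90 min, 30°C; Triton X-100 0.075% final), then incubated 30 min at 20°C with 1T cell P100 membranes with increasing myristylated peptide. Also tested: 8-mer at 92 µM, 15-mer at 58 µM, or in vitro translated competitor polypeptide. Pellets at 100,000 g; gel slices counted. Pellet without membranes subtracted; untreated membranes set to 100%.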

The test system of experiment [3] is pp60v-src binding to plasma membranes (src receptor). The experiment in a line: Competition of pp60v-src membrane binding by peptides or polypeptides. Set-up: species or system vole. A digest of the protocol: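 1T cell P100 membranes incubated with [35S]methionine-labelled, reticulocyte-lysate-translated protein plus increasing myristylated N-terminal peptides, including Lys→Asn or Arg variants. Nonmyristylated peptide served as control. Incubation 30 min at 20°C, then ultracentrifugation at 100,000 g. Gel slices counted by scintillation. Pellet without membranes subtracted; binding to untreated membranes normalised to 100%.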

Experiment [4] deals with del 15-263 binding to vole cell membranes (P100). The experiment in a line: Competition of del 15-263 membrane binding by MGYsrc peptide. Put shortly: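 In vitro translated [35S]methionine-labelled deletion mutant (rabbit reticulocyte lysate) incubated with vole P100 membranes with increasing myristylated src peptide. Binding quantitated by gel slice scintillation counting, pellet without membranes subtracted, untreated membranes set to 100%. In parallel, membranes were incubated 15 min at 20°C with 4 × 10^5 c.p.m. 125I-peptide, then 15 min with BS3 crosslinker, in the presence of increasing unlabelled peptide. After 100,000 g reisolation, SDS gel, and gamma counting of the excised band.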

Experiment [5] has as its system NIH3T3 cells. Briefly: Subcellular fractionation and immunofluorescence of G418-resistant NIH3T3 clones. The class given is cell-based. Particulars: for Percent association with cell fraction P1 / Percent association with cell fraction P100: percentage of total src kinase activity; for Percent association with cell fraction P1: 1,000-g pellet; for Percent association with cell fraction P100: 100,000-g pellet. Put shortly:
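G418-resistant NIH3T3 clones (retroviral transfer) labelled 1 h with 50 µCi/ml [35S]methionine. Cells lysed by hypotonic Dounce homogenisation and spun into a 1,000 g pellet (P1), a 100,000 g pellet (P100) and S100. Fractions adjusted to kinase buffer, immunoprecipitated with anti-p60 serum, and subjected to in vitro kinase assay. Analysed by SDS-PAGE and scintillation counting; each fraction given as percent of total kinase activity.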

Experiment [6] relates to plasma membrane-enriched fractions (P100) from vole cells; membrane-bound src receptor. Briefly: In vitro membrane binding of in vitro translated src proteins. Particulars: for decrease in membrane-binding capacity versus wild type: P100 membranes from normal vole cells, average of three experiments, Fig. 5.
In experiment [7] the test system is NIH3T3 cells. Briefly: Transformation: morphology and growth in soft agar. In kind it is cell-based. A digest of the protocol:
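NIH3T3 cells transduced with PLJ retroviral vector carrying src or chimera, or with vector alone. G418-resistant clones expanded, then morphology examined by phase-contrast microscopy. Growth in soft agar scored +/− per clone.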

Experiment [8] relates to myristyl transferase. Briefly: Efficiency of myristylation on translation in reticulocyte lysate. In kind it is biochemical. Particulars: rabbit reticulocyte lysate; densitometry; normalized to pp60v-src = 1; Table II. Put shortly:
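Constructs translated in rabbit reticulocyte lysate for 90 min at 30°C, with either 0.4 µCi/µl [35S]methionine or 0.7 µCi/µl [3H]myristic acid. Products resolved by SDS gel; myristate-to-methionine incorporation ratio expressed relative to wild-type.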

Setting [9] is: peptide at 340 μM, 1T cell P100 membranes, Fig. 2.

Turning to GNAAAAKKY [8 mer], in experiment [1], the “inhibition of pp60v-src binding” value is “failed to detect inhibition”. For the same substance, the “inhibition of membrane binding of kin-src” value in experiment [2] (peptide at 92 μM) came to 35%.
Regarding “GQ1WTTPLY [myristylated gag peptide, reference compound]”, in experiment [2] (data not shown), the “effect on the binding of kin-src” value is “did not have a significant effect”.
Consider GSSKSKPKDPSY [GYsrc], for which the “inhibition of pp60v-src membrane binding” value in experiment [3] (setting [9]) is 10-20%. Besides, the “inhibition of kin-src membrane binding” value in experiment [2] (setting [9]) was 10-20%.
In general, Ki refers to the equilibrium dissociation constant of an inhibitor or competing ligand from its target. Regarding GSSKSKPKDPSY [MGYsrc], the “inhibition of binding of the del 15-263 polypeptide” value in experiment [4] (increasing MGYsrc, vole cell P100 membranes, Fig. 6) was 80-90%. Besides, the Ki in experiment [4] (read-out: Ki for membrane binding of del 15-263, vole P100 membranes, Fig. 7) came to 35 µM. Further, the “maximum inhibition of pp60v-src binding” value in experiment [3] (competition never complete, on average, Figs. 2 and 4) is recorded as 50-60%. For the same substance, the “kin-src polypeptide released from the membrane by MGYsrc” value in experiment [2] (from the shape of the binding curve in Fig. 2) was around 75%.
In the case of “pp60v-src: protein product of the v-src gene of Rous sarcoma virus; NH2 terminus M G S S K S K P K D P S Q R”, the “Percent association with cell fraction P1” value came to 43% in experiment [5] (clone 1), 32% in experiment [5] (clone 2), 17% in experiment [5] (clone 3) and 34% in experiment [5] (clone 4). For the same substance, the “Percent association with cell fraction P100” value in experiment [5] (clone 1) is given as 47%; in experiment [5] (clone 2) it was 61%; in experiment [5] (clone 3) it was 67%; in experiment [5] (clone 4), 57%. Also, in experiment [5] (hypotonic lysis and differential centrifugation, Table III), the “polypeptide membrane associated in vivo” value is 80-90%. Besides, in experiment [5] (indirect immunofluorescence and cellular fractionation), the “subcellular localization in vivo” value is on record as “punctate membrane staining”. For the same substance, the “ratio of src protein in the pellet fraction +Mbs/-Mbs” value in experiment [6] (1T membranes (P100), 30 min at 20°C, average of four experiments, Fig. 1) was 3.2. Further, the “morphology of expressing cells” value in experiment [7] (G418-resistant clonal populations, phase contrast, Fig. 3) is listed as “fully transformed”. The “growth in soft agar” value in experiment [7] (G418-resistant clones, Table III prints + for all four clones of each) is on record as “capable of growth in soft agar”. In experiment [2] (equimolar or submolar concentrations of in vitro translated polypeptide, data not shown), the “competition of radiolabeled kin-src binding by polypeptide” value is given as “readily com- peted”.
On to “v-src N5+9: mutant of v-src in which both lysines 5 and 9 were converted to asparagine”, for which the “Relative incorporation [3H]myristate/[35S]methionine” value in experiment [8] was found to be 0.93. Besides, in experiment [6], the “decrease in membrane-binding capacity versus wild type” value is given as ~ 60%.
On the same counts, the results for “v-src N5: mutant of v-src in which lysine 5 has been converted to asparagine” are 0.99 and 30%.
On the same counts, the results for “v-src N9: mutant of v-src in which lysine 9 has been converted to asparagine” are 0.98 and 45%.
